How the values were obtained:
Hepatocyte = assay: (§1) Induction of CYP1A2 mRNA expression in rat hepatocytes at 10 uM by Taqman analysis relative to control; type: ADME, cell-based; settings: 10 µM
CYP1A2 [1] = assay: Induction of CYP1A2 mRNA expression in rat hepatic microsomes at 20 mg/kg, po QD for 4 days relative to control; type: ADME, organism-based, Liver; settings: hepatic microsomes, read-out: FC
Summary of the method: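 Male CD rats (226–325 g), n = 3, given test compound by oral gavage once daily for 4 days. Vehicle was 1% w/v methylcellulose aqueous suspension (3–6 mg/mL, 5 mL/kg); target dose 15–30 mg/kg. Liver from the left lateral lobe was put in RNALater, then TRIzol extraction and cDNA conversion; Cyp1a analysed on low-density arrays.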

CYP1A1 [2] = assay: Induction of CYP1A1 mRNA expression in rat hepatic microsomes at 20 mg/kg, po QD for 4 days relative to control; type: ADME, organism-based, Liver; settings: hepatic microsomes, read-out: FC
Summary of the method: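 Male CD rats, n = 3, received the compound once daily by oral gavage for 4 days in 1% methylcellulose suspension at 5 mL/kg. At necropsy a left lateral liver lobe section was stored in RNALater on ice. Tissue was TRIzol-homogenized, RNA purified, DNased and converted to cDNA. Cyp1a1 was read on low density arrays and expressed relative to control.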

CYP1A1 [3] = assay: Induction of CYP1A1 mRNA expression in rat hepatocytes at 10 uM by Taqman analysis relative to control; type: ADME, cell-based, Hepatocyte; settings: read-out: FC
CYP1A1 [4] = assay: Induction of CYP1A1 gene expression in rat hepatic microsomes at 30 to 300 mg/kg, po QD for 7 days; type: ADME, organism-based, Liver; settings: read-out: FC
Summary of the method: (§2)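 Rats received oral doses daily for 7 days: 30 and 100 mg/kg, or 30, 100 and 300 mg/kg, depending on compound. Hepatic CYP1A1 mRNA was expressed as fold induction versus control animals.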

CYP1A2 [5] = assay: as §1; type: ADME, cell-based, Hepatocyte; settings: read-out: FC
Rattus norvegicus [6] = assay: Induction of Nqo1 gene expression in rat hepatic microsomes at 30 to 300 mg/kg, po QD for 7 days; type: organism-based, Liver; settings: 168 h
Summary of the method: (§3)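 Rats dosed orally once daily for 7 days at 30–300 mg/kg/day, depending on compound. Hepatic AhR-panel gene mRNA (Cyp1a, Nqo1, Ephx1) measured and expressed as fold induction versus control animals.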

Rattus norvegicus [7] = assay: Induction of Ephx1 gene expression in po dosed rat hepatic microsomes administered po QD for 7 days; type: organism-based, Liver; settings: 168 h; summary of the method: as §3
Rattus norvegicus [8] = assay: Induction of CYP1A1 gene expression in po dosed rat hepatic microsomes administered po QD for 7 days; type: ADME, organism-based, Liver; settings: 168 h; summary of the method: as §2
Rattus norvegicus [9] = assay: Induction of Nqo1 gene expression in po dosed rat hepatic microsomes administered po QD for 7 days; type: organism-based, Liver; settings: 168 h; summary of the method: as §3
CYP1A1 [10] = assay: Induction of CYP1A1 mRNA expression in rat hepatic microsomes at 30 mg/kg, po QD for 7 days relative to control; type: ADME, organism-based, Liver; settings: read-out: FC
Summary of the method: (§4)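 Male rats dosed orally once daily for 7 days. Hepatic mRNA measured by Taqman and expressed as fold induction versus control animals.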

Rattus norvegicus [11] = assay: Induction of Ephx1 gene expression in rat hepatic microsomes at 30 to 300 mg/kg, po QD for 7 days; type: organism-based, Liver; settings: 168 h; summary of the method: as §3
Rattus norvegicus [12] = assay: Induction of CYP1A2 gene expression in rat hepatic microsomes at 30 to 300 mg/kg, po QD for 7 days; type: ADME, organism-based, Liver; settings: 168 h; summary of the method: as §3
CYP1A2 [13] = assay: Induction of CYP1A2 mRNA expression in rat hepatic microsomes at 30 mg/kg, po QD for 7 days relative to control; type: ADME, organism-based, Liver; settings: read-out: FC; summary of the method: as §4
Rattus norvegicus [14] = assay: Induction of CYP1A2 gene expression in po dosed rat hepatic microsomes administered po QD for 7 days; type: ADME, organism-based, Liver; settings: 168 h; summary of the method: as §3
[15] = Intrinsic clearance in cynomolgus monkey liver microsomes by LC-MS/MS analysis; type: ADME, Macaca fascicularis
Summary of the method: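 Liver microsomes were prepared from control and treated cynomolgus monkeys by differential centrifugation (10 000g, then 105 000g). Compound incubated at 37 °C in 50 mM potassium phosphate pH 7.4 with an NADPH-generating system. Samples taken at 0–30 min, quenched with solvent containing internal standard, and analysed by LC–MS/MS to derive intrinsic clearance.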

Rattus norvegicus [16] = assay: Induction of CYP1A2 gene expression in rat hepatic microsomes at 30 to 100 mg/kg, po QD for 7 days; type: ADME, organism-based, Liver; settings: 168 h
CYP1A2 [17] = target: T1, CYP1A2 (Homo sapiens, UniProt P05177); assay: Induction of CYP1A2-mediated 7-ethoxyresorufin O-deethylase activity in human hepatocytes at 5 uM after 10 mins by fluorescence assay relative to control; type: ADME, cell-based, Hepatocyte; settings: probe 7-ethoxyresorufin, read-out: FC
T1 sequence (P05177 whole entry): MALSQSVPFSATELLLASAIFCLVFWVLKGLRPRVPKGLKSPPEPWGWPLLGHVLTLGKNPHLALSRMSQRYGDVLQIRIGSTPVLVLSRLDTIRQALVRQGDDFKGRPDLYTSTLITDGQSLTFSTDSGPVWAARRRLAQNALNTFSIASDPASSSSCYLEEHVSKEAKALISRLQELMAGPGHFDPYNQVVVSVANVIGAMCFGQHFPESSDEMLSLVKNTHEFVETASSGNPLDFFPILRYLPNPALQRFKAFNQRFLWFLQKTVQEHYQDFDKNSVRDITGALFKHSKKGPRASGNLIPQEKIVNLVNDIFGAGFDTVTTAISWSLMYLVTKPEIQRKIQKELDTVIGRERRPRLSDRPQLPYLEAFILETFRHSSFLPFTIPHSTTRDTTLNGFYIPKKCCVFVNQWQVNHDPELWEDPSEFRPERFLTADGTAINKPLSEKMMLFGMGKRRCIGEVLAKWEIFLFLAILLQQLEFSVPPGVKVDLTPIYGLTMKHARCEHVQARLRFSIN
Summary of the method: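 Human hepatocytes were treated for 48 h (re-dosed at 24 h), washed, then incubated with 0.5 μM ethoxyresorufin in serum-free medium for 10 min at 37 °C. Resorufin fluorescence read at Ex 530/Em 590 nm. Rate in fluorescence units/min expressed as fold over solvent control.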

Cynomolgus monkey [18] = assay: Induction of CYP1A2 gene expression in cynomolgus monkey liver at 30 mg/kg, po QD for 7 days by Taqman analysis; type: ADME, organism-based, Macaca fascicularis; settings: in vivo, 168 h
Summary of the method: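 Cynomolgus monkeys dosed orally at 30 mg/kg daily for 7 days. Liver CYP1A2 mRNA measured by Taqman analysis in treated animals versus vehicle-control animals.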

CYP1A2 [19] = assay: Induction of CYP1A2 mRNA expression in human hepatocytes at 10 uM relative to control; type: ADME, cell-based, Hepatocyte; settings: read-out: FC
Cynomolgus monkey [20] = assay: Induction of CYP1A1 gene expression in cynomolgus monkey liver at 30 mg/kg, po QD for 7 days by Taqman analysis; type: ADME, organism-based, Macaca fascicularis; settings: in vivo, 168 h
Summary of the method: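 Cynomolgus monkeys were dosed orally at 30 mg/kg daily. Hepatic CYP1A1 mRNA from treated livers was measured by Taqman and compared with vehicle-control animals.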

Rattus norvegicus [21] = assay: Induction of Nqo1 gene expression in rat hepatic microsomes at 30 to 100 mg/kg, po QD for 7 days; type: organism-based, Liver; settings: 168 h
CYP1A1 [22] = assay: Induction of CYP1A1 gene expression in rat hepatic microsomes at 30 to 100 mg/kg, po QD for 7 days; type: ADME, organism-based, Liver; settings: read-out: FC
Rattus norvegicus [23] = assay: Induction of Ephx1 gene expression in rat hepatic microsomes at 30 to 100 mg/kg, po QD for 7 days; type: organism-based, Liver; settings: 168 h

fold induction at 10 µM (CYP1A1 [3])	fold induction at 10 µM (CYP1A2 [5])	Activity (Rattus norvegicus [7])	Activity (Rattus norvegicus [8])	Activity (Rattus norvegicus [9])	fold induction at 168 h (CYP1A1 [10])	fold induction at 168 h (CYP1A2 [13])	Activity (Rattus norvegicus [14])	Structure (SMILES)	also measured
43	–	–	–	–	–	–	–	CC(C)Oc1ncc(-c2nc(-c3cccc4c3OCCNC4CCCC(=O)O)no2)cc1Cl (stereo in doubt; 6)	fold change (FC) (Hepatocyte): 19; fold induction at 96 h (CYP1A2 [1]): 2; fold induction at 96 h (CYP1A1 [2]): 2
3	2	Dose-dependent effect	Dose-dependent effect	Dose-dependent effect	210	2	Dose-dependent effect	CC(C)Oc1ccc(-c2nc(-c3ccc4c(c3)CCN(CCCC(=O)O)CC4)no2)cc1C#N	fold induction at 168 h (CYP1A1 [4]): 10000; Activity (Rattus norvegicus [6]): Toxic; Activity (Rattus norvegicus [11]): Toxic; Activity (Rattus norvegicus [12]): Toxic
< 1	< 1	Dose-dependent effect	Dose-dependent effect	Dose-dependent effect	35	2	Dose-dependent effect	CC(C)Oc1ccc(-c2nc(-c3cccc4c3cnn4CCC(=O)O)no2)cc1Cl	CLint scaled [15]: 11 mL/min/g; Activity (Rattus norvegicus [16]): Toxic; fold induction at 10 min, 5 µM (CYP1A2 [17]): 7.7; Activity (Cynomolgus monkey [18]): Toxic; fold induction at 10 µM (CYP1A2 [19]): 45; Activity (Cynomolgus monkey [20]): Toxic; Activity (Rattus norvegicus [21]): Toxic; fold induction at 168 h (CYP1A1 [22]): 10000; Activity (Rattus norvegicus [23]): Toxic

Source: ChEMBL document CHEMBL3627702, “Navigating CYP1A Induction and Arylhydrocarbon Receptor Agonism in Drug Discovery. A Case History with S1P1 Agonists” (J Med Chem, 2015)
